This note sets out measurements from ChEMBL document CHEMBL4414575, “Yangpumicins F and G, Enediyne Congeners from Micromonospora yangpuensis DSM 45577” (J Nat Prod, 2019).

In brackets after ≈: the same amount, converted by molar mass. Activity calls are given as the source filed them. No cut-off for these calls is given here.

In assay [1] the test system is Caco-2. The assay is described as follows: Cytotoxicity against human Caco2 cells assessed as inhibition of cell viability incubated for 72 hrs by MTT assay. In kind it is functional, cell-based. As to conditions: Caco-2, 72 h. A digest of the protocol:
(§1)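 Cells seeded at 2,000–4,000 per well and left 24 h. They are then exposed to a range of compound concentrations for 72 h. Survival is read by adding CCK-8 solution and measuring absorbance at 450 nm. Mitomycin is the reference control.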
(Tetrazolium dyes change colour on reduction, which living cells bring about.)

Assay [2] concerns SK-BR-3. The assay is described as follows: Cytotoxicity against human SKBR3 cells assessed as inhibition of cell viability incubated for 72 hrs by MTT assay. It is filed as functional, cell-based. The following applies: SK-BR-3, 72 h. The method, boiled down:
as §1

For the next assay, the system named is A549. In words: Cytotoxicity against human A549 cells assessed as inhibition of cell viability incubated for 72 hrs by MTT assay. In kind it is functional, cell-based. As to conditions: A549, 72 h. The method, boiled down:
as §1

For a further assay, the system named is Jurkat. In words: Cytotoxicity against human Jurkat cells assessed as inhibition of cell viability incubated for 72 hrs by MTT assay. In kind it is functional, cell-based. The method, boiled down: as §1
For the next assay, the system named is Escherichia coli. The assay is described as follows: Antimicrobial activity against Escherichia coli incubated for 18 hrs by resazurin staining based microbroth dilution assay. In kind it is functional. The method, boiled down: (§2)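 Strains grown overnight, diluted to 10^6 CFU/mL in LB broth. Compounds in DMSO, serially diluted in LB (pg/mL to ng/mL range), mixed 1:1 with bacterial suspension. Vancomycin is the reference, 0.03125–16 μg/mL. Plates incubated 37 °C for 18 h, then resazurin added for read-out. Duplicates per plate.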

For assay [3], the system named is Staphylococcus aureus. The assay is described as follows: Potency index, ratio of MIC for vancomycin to MIC for test compound for antimicrobial activity against Methicillin-resistant Staphylococcus aureus. It is filed as functional. The method, boiled down: (§3)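 Overnight bacterial cultures diluted to 10^6 CFU/mL in LB broth, mixed 1:1 with LB holding serial dilutions of test compound (DMSO stocks, 1–512 pg/mL and 1–512 ng/mL series) or vancomycin (0.03125–16 μg/mL). Incubated 37 °C, 18 h, then resazurin added for read-out. Run in duplicate per plate. Index is vancomycin MIC divided by test-compound MIC.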

Assay [4] relates to Staphylococcus aureus. The assay is described as follows: Antimicrobial activity against Staphylococcus aureus ATCC 29213 incubated for 18 hrs by resazurin staining based microbroth dilution assay. It is filed as functional. As to conditions: ATCC 29213, 18 h. The method, boiled down: as §2
Background: Alamar Blue is a resazurin reagent that responds to reducing activity.

In assay [5] the test system is Caco-2. In words: Potency index, ratio of YPM G IC50 to compound IC50 for cytotoxicity against human Caco2 cells by MTT assay. In kind it is functional.
Assay [6] concerns SK-BR-3. The assay is described as follows: Potency index, ratio of YPM G IC50 to compound IC50 for cytotoxicity against human SKBR3 cells by MTT assay. It is filed as functional.
Assay [7] concerns Staphylococcus aureus. In words: Antimicrobial activity against Methicillin-resistant Staphylococcus aureus incubated for 18 hrs by resazurin staining based microbroth dilution assay. In kind it is functional. The method, boiled down:
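Overnight culture diluted to 106 CFU/mL in LB broth, mixed 1:1 with compound serially diluted in LB on the plate from DMSO stock (1–512 ng/mL and 1–512 pg/mL series; vancomycin 0.03125–16 μg/mL). Incubated 37 °C for 18 h, then resazurin added to read growth; MIC taken from broth microdilution, duplicate per plate. Strain is a local hospital MRSA isolate.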

The subject of assay [8] is SK-BR-3. The assay is described as follows: Cytotoxicity against human SKBR3 cells assessed as inhibition of cell viability incubated for 8 hrs by rapid killing based MTT assay. It is filed as functional. A digest of the protocol:
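Seeding was 2,000–4,000 cells/well, with 24 h attachment. Compound exposure at varying concentrations lasted only 8 h. Viability was read by CCK-8 absorbance at 450 nm. Mean ± SD of three replicates, with curves fitted.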

Assay [9] concerns Staphylococcus aureus. In words: Potency index, ratio of MIC for vancomycin to MIC for test compound for antimicrobial activity against Staphylococcus aureus ATCC 29213. It is filed as functional. A digest of the protocol:
as §3

The term IC50 denotes the concentration that inhibits the measured activity by half. Consider `CO[C@@]12[C@H](COC(N)=O)C3=C(C(=O)C(C)=C(N)C3=O)N1C[C@@H]1N[C@@H]12` [MITOMYCIN], for which the IC50 in the assay on Caco-2 [1] was 5800 nM; in the assay on SK-BR-3 [2] it was 1000 nM; in the assay on A549, 270 nM; in the assay with Jurkat, 430 nM.
As usually defined, the MIC is the least concentration at which growth counts as inhibited. Regarding `CN[C@H](CC(C)C)C(=O)N[C@H]1C(=O)N[C@@H](CC(N)=O)C(=O)N[C@H]2C(=O)N[C@H]3C(=O)N[C@H](C(=O)N[C@H](C(=O)O)c4cc(O)cc(O)c4-c4cc3ccc4O)[C@H](O)c3ccc(c(Cl)c3)Oc3cc2cc(c3O[C@@H]2O[C@H](CO)[C@@H](O)[C@H](O)[C@H]2O[C@H]2C[C@](C)(N)[C@H](O)[C@H](C)O2)Oc2ccc(cc2Cl)[C@H]1O` [VANCOMYCIN], the MIC against Escherichia coli was greater than 16000 ng/mL.
Consider `O=C1c2cccc(O)c2C(=O)c2c3c(cc(O)c21)[C@@]12O[C@@]1([C@H](O)CO)[C@H](C#C/C=C\C#C[C@H]2O)N3`, for which the IC50 in the assay on Caco-2 [1] is 3.16 nM; in the assay with SK-BR-3 [2], 2.56 nM; with A549 it was 0.24 nM; with Jurkat, 0.17 nM. In addition, the MIC was 0.032 ng/mL (≈ 0.0679 nM) against Escherichia coli, less than 0.001 ng/mL against Staphylococcus aureus [4] and less than 0.001 ng/mL against Staphylococcus aureus [7]. For the same molecule, the “Ratio IC50” value in the assay with Staphylococcus aureus [3] turned out to be 1000000; in the assay on Caco-2 [5], 10; in the assay with SK-BR-3 [6], 10; with Staphylococcus aureus [9] it was 1000000. For the same molecule, the result with SK-BR-3 [8] was Active.
As to `C[C@@H](O)[C@@]12O[C@]13c1cc(O)c4c(c1N[C@H]2C#C/C=C\C#C[C@H]3O)C(=O)c1c(O)cccc1C4=O`, the IC50 in the assay on Caco-2 [1] was found to be 3.4 nM; with SK-BR-3 [2], 0.86 nM; in the assay on A549, 0.02 nM; in the assay with Jurkat, 0.24 nM. Besides, the values for the MIC against Escherichia coli, in the assay with Staphylococcus aureus [4] and against Staphylococcus aureus [7] were 0.128 ng/mL (≈ 0.281 nM), less than 0.001 ng/mL and less than 0.001 ng/mL, respectively. Further, the “Ratio IC50” value is recorded as 1000000 in the assay on Staphylococcus aureus [3], 10 in the assay with Caco-2 [5], 10 with SK-BR-3 [6] and 1000000 in the assay with Staphylococcus aureus [9]. The result in the assay with SK-BR-3 [8] was Active.
As to `O=C1c2ccccc2C(=O)c2c3c(cc(O)c21)[C@@]12O[C@@]1([C@H](O)CO)[C@H](C#C/C=C\C#C[C@H]2O)N3`, the IC50 with Caco-2 [1] was 55.2 nM; in the assay with SK-BR-3 [2], 24.2 nM; in the assay with A549, 3.41 nM; in the assay on Jurkat, 0.62 nM. In addition, the MIC against Staphylococcus aureus [4] and in the assay on Staphylococcus aureus [7] was 0.002 ng/mL (≈ 0.00439 nM) in each case.
